An excerpt weighted towards active compounds, which were near 3.2% of everything screened.
CHO parental Ca: signal in parental CHO cells, OX1R antagonist counter-screen; actives 0.63% (n = 330,000); inhibition, % at 5.6 µM; AID 463079; parental CHO-K1, ATP-induced calcium, Fluo-8 fluorescence;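 active means inhibition above that plate's mean sample inhibition plus 3 SD, cut at about 26% in these data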
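Material: parental CHO cells / Compound: single nominal dose of 5.6 µM per compound / Signal: Fluo-8 fluorescence / Replicates: singlicate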
TRPML3 ag: activates the human TRPML3 channel. Q8TDD5. HEK293 TRPML3-YFP, Fluo-8 calcium fluorescence; 100% = the carbachol control signal. activation, % at 3 µM. actives 0.29% (n = 220,000). AID 1448;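 active means activation above its plate's cutoff, the mean activation of the plate's test wells plus 3 SD, cut at about 12% in these data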
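system = HEK293 cells stably carrying human TRPML3-YFP | doses = one concentration, 3 µM nominal, 0.3% DMSO | timing = dye loading 1 h 37 °C then 30 min ambient, 125 s read | detection = Fluo-8 calcium dye fluorescence, ex 470-495, em 515-575 nm | benchmarks = high control carbachol 87 µM, low control DMSO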
GPR7 antagonist: antagonists of human GPR7 (neuropeptides B/W receptor 1). actives 1.1% (n = 290,000). inhibition, % at 4.4 µM. GPR7-expressing cells, fluorescence antagonist assay. AID 1861; in the data active means inhibition above about 16%, passing the limit was not always enough;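 further: cells stimulated with the agonist NPW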
Target sequence (P48145 whole entry, looked up): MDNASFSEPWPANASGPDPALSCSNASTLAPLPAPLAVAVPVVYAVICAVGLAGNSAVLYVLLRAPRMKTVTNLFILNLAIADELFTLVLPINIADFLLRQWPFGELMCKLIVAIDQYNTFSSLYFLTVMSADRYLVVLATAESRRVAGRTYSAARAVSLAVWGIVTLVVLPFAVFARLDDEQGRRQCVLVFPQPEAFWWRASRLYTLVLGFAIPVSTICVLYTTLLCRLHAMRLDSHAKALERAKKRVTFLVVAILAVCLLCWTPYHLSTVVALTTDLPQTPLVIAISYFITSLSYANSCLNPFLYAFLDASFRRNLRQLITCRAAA
OX1R antag-1: antagonists of human orexin 1 receptor (OX1R) | actives 1.8% (n = 330,000) | O43613 | OX1R-expressing cells, FRET antagonist read-out | inhibition, % at 6.6 µM; in the data active means inhibition mostly above about 38%, no sharp cut-off; inactive means mostly below about 40%
TRPN1 ag: zebrafish TRPN1 (NompC) channel agonism; HEK293 zebrafish TRPN1-YFP, Fluo-8 calcium fluorescence; 100% = response to 87 µM carbachol; activation, % at 3 µM; actives 0.18% (n = 220,000);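 active means activation above its plate's cutoff, the mean activation of test wells on that plate plus 3 SD, cut at about 19% in these data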
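Material: zebrafish TRPN1-YFP in HEK293 cells. Doses: one dose of 3 µM, 0.3% DMSO. Incubation: dye 1 h 37 °C plus 30 min RT. Measured by: intracellular calcium fluorescence with Fluo-8.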
OX1R antag-2: human HCRTR1 antagonism; O43613; CHO/OX1R cells, Fluo-8 calcium fluorescence, orexin A; inhibition, % at 5 µM; actives 0.43% (n = 330,000); AID 434989;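 active means inhibition above its plate's threshold, mean inhibition of all tested compounds on the plate plus 3 SD, cut at about 37% in these data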
A number is an active result; - = inactive; . = not tested or not shown.

SMILES	CHO parental Ca	TRPML3 ag	GPR7 antagonist	OX1R antag-1	TRPN1 ag	OX1R antag-2
Cc1cccc(C(CC(=O)N2CCCCC2)c2ccccc2)c1O (centres undefined)	-	.	-	-	.	-
CC1CN(C2=NC(=O)/C(=C/c3ccncc3)S2)CC(C)O1 (centres undefined)	-	-	-	34	-	-
N#CCc1ccc(Oc2ncccn2)cc1	-	.	-	-	.	-
CCCC[C@@]1(C2CCCC2)Cc2cc(OCC(=O)O)c(Cl)c(Cl)c2C1=O	-	.	.	43	.	-
CCn1cc(/C=C/c2cc[n+](C)cc2)c2ccccc21	-	.	-	45	.	-
Cc1cc(-c2ccc(C)c(S(=O)(=O)NCCCN3CCN(c4ccccc4)CC3)c2)on1	-	.	-	-	.	-
C#CCOCCOCCOCCNc1nc(N2CCN(C(=O)CCCCCCCCCCNC(=O)[C@H](CCCCN)n3cc(CCO)nn3)CC2)nc(N2CCN(C(=O)CCCCCCCCCCNC(=O)[C@H](CCCCN)n3cc(C[C@@H](C)CC)nn3)CC2)n1	53.6	.	.	-	.	-
Cn1c2ccccc2c(=O)c2ccc(C#Cc3ccccn3)cc21	-	.	-	-	.	-
O=C(Cn1ncc(N2CCOCC2)c(Cl)c1=O)c1ccc(Cl)cc1	-	-	-	-	-	-
CCc1cc2cc(C)ccc2nc1SCC(=O)NNC(=O)c1ccco1	-	.	-	47.7	.	-
O=C(OCC(=O)N1CCCC1=O)c1cc2ccccc2o1	-	.	.	-	.	-
O=C(CSc1nnnn1-c1ccccc1)Nc1ccc(Cl)cn1	44	-	-	-	-	-
O=C(N/N=C/c1ccc([N+](=O)[O-])o1)c1ccncc1	-	-	-	54.5	-	-
CC[C@H](C)[C@H](NC(=O)c1ccc(Cl)cc1)C(=O)OCC(=O)c1ccc2c(c1)NC(=O)CO2	83.0	-	-	-	-	59.0
COC(=O)c1cccc(NC(=O)NC(=O)c2ccccc2Cl)c1	-	-	-	-	-	-
Cc1ccc(C)c(NC(=O)COC(=O)c2cc3ccccc3oc2=O)c1	-	.	.	-	.	-
CCCCCCCCCCCCN1[C@@H](CC(=O)O)c2cc(F)ccc2S1(=O)=O	-	.	.	-	.	-
O=C(COC(=O)c1cnccn1)c1ccc(Cl)c([N+](=O)[O-])c1	-	-	-	-	-	-
CCOC(=O)[C@H]1[C@H]2COc3ccc(OC)cc3[C@H]2N2C(=O)CNC(=O)[C@@]12C	-	.	.	-	.	-
O=C(O)CCC(=O)Nc1cccc(-c2nc3ccccc3o2)c1	.	.	-	.	.	.
COc1ccc(N2CCN(C(=O)CN3c4cccc5cccc(c45)S3(=O)=O)CC2)cc1	-	.	.	-	.	-
COc1ccc(CC(=O)N(Cc2ccccc2)c2ccccc2)cc1S(=O)(=O)N1CCOCC1	-	.	-	58	.	-
Brc1cccc(OCCOCCn2ccnc2)c1	-	-	-	-	-	-
[O-]/[N+](=C\c1ccccc1)[C@@H]1CCCC[C@@H]1/[N+]([O-])=C/c1ccccc1	-	-	-	-	-	-
Cc1noc(C)c1COc1ccc(CC(=O)NCCc2ccccn2)cc1	-	.	-	-	.	-
SMILES	CHO parental Ca	TRPML3 ag	GPR7 antagonist	OX1R antag-1	TRPN1 ag	OX1R antag-2
CC(C)CNC(=O)c1ccccc1NC(=O)c1ccccc1N(C)S(=O)(=O)c1ccccc1	-	-	-	69	-	-
CNC(=O)CS(=O)(=O)CC(=O)Nc1cc(OC(C)C)c(Cl)cc1Cl	-	-	-	-	-	-
COc1c(C)cc(C(=O)C2CCCN(C(=O)C3=C(C)OCCO3)C2)cc1C (centres undefined)	-	-	-	-	-	-
OC(CNCCc1ccccc1)COc1ccc(OCC(O)CNCCc2ccccc2)cc1 (centres undefined)	-	-	32	-	-	-
CCN(CC)c1ccc(NC(=O)/C=C\c2ccccc2Cl)cc1	-	-	-	40	-	-
O=C(c1cccc(S(=O)(=O)Nc2ccc(F)cc2)c1)N1CCOCC1	-	.	.	-	.	-
O=C(Nc1ncccn1)c1cccc(F)c1	-	.	-	-	.	-
COc1ccc(N=Cc2c(O)[nH]c3ccccc23)cc1	-	-	-	-	-	-
O=C(N/C(=C\c1ccc(-c2ccccc2)o1)C(=O)N1CCOCC1)c1ccccc1	.	-	-	.	-	.
CCn1c(=O)c(=O)[nH]c2cc(C(=O)N(C)Cc3ccc(OC)c(F)c3)ccc21	-	.	-	-	.	-
CN(Cc1ccccc1)C(=O)CN1C(=O)c2ccc([N+](=O)[O-])cc2C1=O	-	.	-	70	.	-
COc1ccc(Cn2nc(C)cc2C)cc1OC	98.6	-	-	-	-	-
COc1ccc(C(=O)N/C(=C\c2cn(C)c3ccccc23)C(=O)NCCCN2CCOCC2)cc1OC	-	.	-	-	.	-
CCc1cc2c(N3CCN(c4ccccc4)CC3)ncnc2s1	60	-	-	-	-	58
CC(C)C[C@H]1CN=C(Nc2ccccc2)N1CC1CCC1	-	.	-	-	.	-
CC1CCN(S(=O)(=O)c2cccc(C(=O)N(Cc3ccccc3)c3ccccn3)c2)CC1	-	-	19.3	-	-	-
COc1ccc2[nH]c3c(c2c1)CCn1c-3nc2ccccc2c1=O	-	-	-	47	-	-
COc1ccc(/C=C/c2nc(-c3ccccc3)cc(=O)[nH]2)cc1	-	-	-	-	-	-
Cc1ccc(NC(=O)c2sccc2SCc2cccc(C(F)(F)F)c2)cc1	-	-	-	-	-	-
O=C(COc1ccccc1F)OCC(=O)c1ccc([N+](=O)[O-])cc1	-	.	.	31.4	.	-
CCn1c(=NC(=O)CCS(=O)(=O)c2ccccc2)sc2cccc(OC)c21	55.7	.	-	-	.	-
NC(=O)NCCCC(=O)NCC(c1ccccc1Cl)c1c[nH]c2ccccc12 (centres undefined)	-	.	-	-	.	-
CC(C)c1ccc(-n2c(-c3ccccc3)c[n+]3c2CCc2ccccc2-3)cc1	.	-	68	.	-	.
Cc1cc(Br)ccc1NC(=O)CN1C(=O)C2C3CC(c4ccccc4)C(C3)C2C1=O (centres undefined)	30.8	-	-	-	-	-
Nc1ncnc(Oc2cccc(C(F)(F)F)c2)c1[N+](=O)[O-]	-	-	-	-	-	-

Screening results: PubChem BioAssay, The Scripps Research Institute Molecular Screening Center
